Experimental data taken from ChEMBL document CHEMBL1156720, “Synthesis and antimicrobial activity of dermaseptin S1 analogues” (Bioorg Med Chem, 2008).
≈ marks a conversion by molar mass, not a printed value. Square brackets hold non-standard residues; d marks the D form. Peptide text beside a SMILES is read from it. 1Nal = N[C@@H](Cc1cccc2ccccc12)C(=O)O; 2Nal = N[C@@H](Cc1ccc2ccccc2c1)C(=O)O; hPhe = N[C@@H](CCc1ccccc1)C(=O)O

Columns and labels:
Bacillus subtilis = assay: Antibacterial activity against Bacillus subtilis ATCC 9466 after 24 hrs by microdilution serial twofold assay; type: functional; conditions: ATCC 9466, 24 h
Staphylococcus aureus [1] = assay: Antibacterial activity against Staphylococcus aureus ATCC 6538P after 24 hrs by microdilution serial twofold assay; type: functional
[2] = Toxicity assessed as hemolytic activity in human red blood cells after 30 mins; type: cell-based, Erythrocyte; conditions: read-out: HD50
Outline: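 Serially diluted peptides were incubated with 10⁸ washed human RBC (100 µL) for 30 min at 37 °C with agitation. After centrifugation at 900g for 10 min, haemoglobin in the supernatant was read at 550 nm. Distilled water gave maximal lysis. HC₅₀ is the mean from at least two independent experiments run in triplicate.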

Pseudomonas aeruginosa [3] = assay: Antibacterial activity against Pseudomonas aeruginosa ATCC 15442 after 24 hrs by microdilution serial twofold assay; type: functional; conditions: ATCC 15442, 24 h
Staphylococcus aureus [4] = assay: Antibacterial activity against multi drug-resistant Staphylococcus aureus after 24 hrs by microdilution serial twofold assay; type: functional
Outline: (§1)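 Mueller Hinton Broth cultures grown statically at 37 °C and diluted to 5 × 10⁵ CFU/mL. Twofold serial microdilution from 100 μg/mL peptide, final volume 200 μL, with peptide-free controls. MIC is the lowest concentration with no turbidity increase after overnight incubation at 37 °C. Means come from at least two independent experiments run in duplicate.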

Escherichia coli [5] = assay: Antibacterial activity against Escherichia coli HB101 after 24 hrs by microdilution serial twofold assay; type: functional; conditions: HB101, 24 h
Outline: (§2)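 Bacteria grown in static culture at 37 °C in Mueller Hinton broth and diluted to 5 × 10⁵ CFU/mL. Peptides were tested by twofold serial microdilution starting from 100 μg/mL, with peptide-free control wells. The MIC was the lowest concentration with no rise in turbidity after overnight incubation at 37 °C. Values are means of at least two independent experiments run in duplicate.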

Escherichia coli [6] = assay: Antibacterial activity against Escherichia coli HB101 after 3 hrs by microdilution serial twofold assay; type: functional; conditions: HB101, 3 h, read-out: LD50 (the source's name)
Outline: (§3)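 Mueller Hinton Broth static cultures grown at 37 °C and diluted to 5 × 10⁵ CFU/mL. Peptides were tested by twofold serial microdilution starting from 100 μg/mL in a final volume of 200 μL, with peptide-free controls. After 3 h incubation, cultures were serially 10-fold diluted in PBS and plated on Mueller Hinton Agar. Counts were taken after 24 h at 37 °C. Value is the dose giving 50% bacterial lethality.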

Staphylococcus aureus [7] = assay: Antibacterial activity against Staphylococcus aureus Cowan 1 NCTC 8530 after 24 hrs by microdilution serial twofold assay; type: functional; conditions: Cowan 1, 24 h; outline: as §2
Burkholderia cepacia = assay: Antibacterial activity against Burkholderia cepacia 6/06 after 24 hrs by microdilution serial twofold assay; type: functional; outline: as §2
Pseudomonas aeruginosa [8] = assay: Antibacterial activity against multi drug-resistant Pseudomonas aeruginosa after 24 hrs by microdilution serial twofold assay; type: functional; outline: as §1
Staphylococcus aureus [9] = assay: Antibacterial activity against Staphylococcus aureus Cowan 1 NCTC 8530 after 3 hrs by microdilution serial twofold assay; type: functional; conditions: Cowan 1, 3 h, read-out: LD50 (the source's name); outline: as §3
[10] = system: Stenotrophomonas maltophilia; assay: Antibacterial activity against Stenotrophomonas maltophilia FC after 24 hrs by microdilution serial twofold assay; type: functional; outline: as §2
Candida albicans = assay: Antifungal activity against wild type Candida albicans by broth microdilution method; type: functional
Outline: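 Wild-strain yeast was tested in triplicate by broth microdilution following NCCLS recommendations. The MIC was the lowest peptide concentration with no increase in turbidity after overnight incubation at 37 °C.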

Compound	MIC (Bacillus subtilis) [µM]	MIC (Staphylococcus aureus [1]) [µM]	HC50 at 0.5 h [2] [µM]	MIC (Pseudomonas aeruginosa [3]) [µM]	MIC (Staphylococcus aureus [4]) [µM]	MIC (Escherichia coli [5]) [µM]	LC50 (Escherichia coli [6]) [nM]	MIC (Staphylococcus aureus [7]) [µM]	MIC (Burkholderia cepacia) [µM]	MIC (Pseudomonas aeruginosa [8]) [µM]	LC50 (Staphylococcus aureus [9]) [nM]	MIC [10] [µM]	MIC (Candida albicans) [µM]
CSCC[C@H](NC(=O)[C@@H](NC(=O)CNC(=O)[C@H](CC(C)C)NC(=O)[C@H](CCCCN)NC(=O)[C@H](CCCCN)NC(=O)[C@H](CC(C)C)NC(=O)[C@H](CCSC)NC(=O)[C@@H](NC(=O)[C@H](CCCCN)NC(=O)[C@H](Cc1cccc2ccccc12)NC(=O)[C@H](CC(C)C)NC(=O)[C@H](C)N)[C@@H](C)O)[C@@H](C)O)C(=O)N[C@@H](C)C(=O)N[C@@H](CC(C)C)C(N)=O (H-AL[1Nal]KTMLKKLGTMAL-NH2)	11.2 (≈ 19.2 µg/mL)	2.8 (≈ 4.8 µg/mL)	75	5.6 (≈ 9.61 µg/mL)	22.5 (≈ 38.6 µg/mL)	2.8 (≈ 4.8 µg/mL)	900	11.5 (≈ 19.7 µg/mL)	25 (≈ 42.9 µg/mL)	11.2 (≈ 19.2 µg/mL)	2400	22.5 (≈ 38.6 µg/mL)	11.2 (≈ 19.2 µg/mL)
CSCC[C@H](NC(=O)[C@@H](NC(=O)CNC(=O)[C@H](CC(C)C)NC(=O)[C@H](CCCCN)NC(=O)[C@H](CCCCN)NC(=O)[C@H](CC(C)C)NC(=O)[C@H](CCSC)NC(=O)[C@@H](NC(=O)[C@H](CCCCN)NC(=O)[C@H](Cc1ccc2ccccc2c1)NC(=O)[C@H](CC(C)C)NC(=O)[C@H](C)N)[C@@H](C)O)[C@@H](C)O)C(=O)N[C@@H](C)C(=O)N[C@@H](CC(C)C)C(N)=O (H-AL[2Nal]KTMLKKLGTMAL-NH2)	5.6 (≈ 9.61 µg/mL)	2.8 (≈ 4.8 µg/mL)	> 100	5.6 (≈ 9.61 µg/mL)	> 25	2.8 (≈ 4.8 µg/mL)	900	11.5 (≈ 19.7 µg/mL)	25 (≈ 42.9 µg/mL)	11.2 (≈ 19.2 µg/mL)	2500	25 (≈ 42.9 µg/mL)	11.2 (≈ 19.2 µg/mL)
CSCC[C@H](NC(=O)[C@@H](NC(=O)CNC(=O)[C@H](CC(C)C)NC(=O)[C@H](CCCCN)NC(=O)[C@H](CCCCN)NC(=O)[C@H](CC(C)C)NC(=O)[C@H](CCSC)NC(=O)[C@@H](NC(=O)[C@H](CCCCN)NC(=O)[C@H](CCc1ccccc1)NC(=O)[C@H](CC(C)C)NC(=O)[C@H](C)N)[C@@H](C)O)[C@@H](C)O)C(=O)N[C@@H](C)C(=O)N[C@@H](CC(C)C)C(N)=O (H-AL[hPhe]KTMLKKLGTMAL-NH2)	23 (≈ 38.6 µg/mL)	5.8 (≈ 9.74 µg/mL)	> 100	> 46	> 46	11.7 (≈ 19.6 µg/mL)	3000	46.8 (≈ 78.6 µg/mL)	23 (≈ 38.6 µg/mL)	46 (≈ 77.2 µg/mL)	9300	23 (≈ 38.6 µg/mL)	5.8 (≈ 9.74 µg/mL)
CSCC[C@H](NC(=O)[C@@H](NC(=O)CNC(=O)[C@H](CC(C)C)NC(=O)[C@H](CCCCN)NC(=O)[C@H](CCCCN)NC(=O)[C@H](CC(C)C)NC(=O)[C@H](CCSC)NC(=O)[C@@H](NC(=O)[C@H](CCCCN)NC(=O)[C@H](Cc1cccc2ccccc12)NC(=O)[C@H](CC(C)C)NC(=O)[C@H](C)NC(=O)[C@@H](N)CCCCN)[C@@H](C)O)[C@@H](C)O)C(=O)N[C@@H](C)C(=O)N[C@@H](CC(C)C)C(N)=O (H-KAL[1Nal]KTMLKKLGTMAL-NH2)	5.2 (≈ 9.59 µg/mL)	1.3 (≈ 2.4 µg/mL)	80	2.6 (≈ 4.79 µg/mL)	21 (≈ 38.7 µg/mL)	1.2 (≈ 2.21 µg/mL)	< 800	5.1 (≈ 9.4 µg/mL)	42 (≈ 77.4 µg/mL)	10.5 (≈ 19.4 µg/mL)	800	21 (≈ 38.7 µg/mL)	10.5 (≈ 19.4 µg/mL)
H-ALFKTMLKKLGTMAL-NH2	23	23	> 100	> 46	> 46	23.5	4500	> 47.1	> 46	> 46	16700	> 46	5.8
H-ALHKTMLKKLGTMAL-NH2	> 45	> 45	> 100	> 45	> 45	> 44.9	> 44900	> 44.9	> 45	> 45	> 44900	> 45	> 45
H-ALLKTMLKKLGTMAL-NH2	24	24	> 100	> 48	> 48	23.9	6000	> 47.9	> 48	> 48	12000	> 48	12
